Assay results from paper PMC7470514 (RSC Chemical Biology, 2020).
Several values for one entry are separate records, joined by “and”; a condition that tells them apart may be missing. Identical values can stand only once. Where no end group is shown, it is not given here.

Legend:
Assay type in all cases: cell-based
[1] = target: T1, S. pneumoniae ComD1 receptor (Streptococcus pneumoniae serotype 2, UniProt A0A0H2ZM50); experiment: β-galactosidase reporter assay, competitive inhibition
T1 sequence (A0A0H2ZM50 1-441): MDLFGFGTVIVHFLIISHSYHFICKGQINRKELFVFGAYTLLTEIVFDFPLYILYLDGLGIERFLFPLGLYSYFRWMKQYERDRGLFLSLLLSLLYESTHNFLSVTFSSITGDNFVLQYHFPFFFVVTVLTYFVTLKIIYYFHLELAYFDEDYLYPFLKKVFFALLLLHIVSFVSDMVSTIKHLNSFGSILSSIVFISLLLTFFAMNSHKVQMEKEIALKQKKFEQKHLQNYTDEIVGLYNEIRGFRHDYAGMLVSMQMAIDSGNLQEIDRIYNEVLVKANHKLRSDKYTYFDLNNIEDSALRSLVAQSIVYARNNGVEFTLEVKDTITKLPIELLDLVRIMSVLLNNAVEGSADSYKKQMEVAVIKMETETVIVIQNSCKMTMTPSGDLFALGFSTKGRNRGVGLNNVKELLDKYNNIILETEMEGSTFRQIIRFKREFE
In short: (§1)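 Cultures were prepared as for agonism: overnight THY with chloramphenicol, diluted to early exponential phase. Wells held native CSP at a fully activating level (50 nM CSP1 for D39/ComD1; 250 nM CSP2 for TIGR4/ComD2), with test peptide added from a 1 mM stock in triplicate. Controls were CSP plus DMSO, and DMSO alone. Plates were incubated 30 min at 37 °C, then lysed and read by ONPG. IC50 was taken from concentration series.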

[2] = target: T2, S. pneumoniae ComD2 receptor (Streptococcus pneumoniae serotype 4, UniProt A0A0H2US84); experiment: as above
T2 sequence (A0A0H2US84 1-441): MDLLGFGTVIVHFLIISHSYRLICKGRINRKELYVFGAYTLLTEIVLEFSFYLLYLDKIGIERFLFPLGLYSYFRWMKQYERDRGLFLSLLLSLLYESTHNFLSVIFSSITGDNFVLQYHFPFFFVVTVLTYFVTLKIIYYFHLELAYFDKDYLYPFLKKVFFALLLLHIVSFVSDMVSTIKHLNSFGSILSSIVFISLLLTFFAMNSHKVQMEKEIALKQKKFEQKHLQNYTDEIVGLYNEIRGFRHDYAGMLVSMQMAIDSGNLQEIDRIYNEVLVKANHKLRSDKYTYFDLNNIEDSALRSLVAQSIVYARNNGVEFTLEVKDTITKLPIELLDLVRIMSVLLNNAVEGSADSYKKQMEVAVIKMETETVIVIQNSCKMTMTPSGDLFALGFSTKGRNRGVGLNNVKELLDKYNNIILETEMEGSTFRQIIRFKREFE
In short: as §1

[3] = target: T2, S. pneumoniae ComD2 receptor; experiment: β-galactosidase reporter assay, agonism
In short: (§2)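 Reporter strains carry lacZ under the comX promoter. Strains were grown from THY agar (5% horse serum, 4 μg mL−1 chloramphenicol; 8 h, 37 °C, 5% CO2), then overnight (15 h) in THY with chloramphenicol. Cultures were diluted 1:50 (D39) or 1:10 (TIGR4) and grown to OD600 0.30–0.35 or 0.20–0.25.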

[4] = target: T1, S. pneumoniae ComD1 receptor; experiment: β-galactosidase reporter assay, agonism
In short: as §2

Row | EC50 [3] | EC50 [4] | Sequence | IC50 [1] | IC50 [2]
1 |  |  | AIRQTHIFFFNFFKRR [S. mitis-CSP-2-E1AN7II8F] | 204 nM | 135 nM
2 |  |  | AIRQTHNIFFNFFKRR [S. mitis-CSP-2-E1A] | 497 nM | 
3 |  |  | AMRLTHNFFFNFFKRR [S. mitis-CSP-2-E1AI2MQ4LI8F] | 317 nM | 
4 |  |  | AMRLTHNIFFNFFKRR [S. mitis-CSP-2-E1AI2MQ4L] | 54.2 nM | 
5 |  |  | AMRQTHFFFFNFFKRR [S. mitis-CSP-2-E1AI2MN7FI8F] | 294 nM | 418 nM
6 |  |  | AMRQTHIFFFNFFKRR [S. mitis-CSP-2-E1AI2MN7II8F] | 141 nM | 32.9 nM
7 |  |  | AMRQTHNFFFNFFKRR [S. mitis-CSP-2-E1AI2MI8F] | 143 nM | 
8 |  |  | AMRQTHNIFFNFFKRR [S. mitis-CSP-2-E1AI2M] | 85.4 nM | 
9 | 252 nM | 88.2 nM | EIRLTHNIFFNFFKRR [S. mitis-CSP-2-Q4L] |  | 
10 | 202 nM | 68.7 nM | EIRLTHNIFFNLFKRR [S. mitis-CSP-2-Q4LF12L] |  | 
11 | 67.6 nM | 101 nM | EIRQTHFFFFNLFKRR [S. mitis-CSP-2-N7FI8FF12L] |  | 
12 | 22.8 nM | 87.2 nM | EIRQTHIFFFNFFKRR [S. mitis-CSP-2-N7II8F] |  | 
13 | 211 nM | 101 nM | EIRQTHIIFFNFFKRR [S. mitis-CSP-2-N7I] |  | 
14 | 209 nM | 128 nM | EIRQTHNFFFNFFKRR [S. mitis-CSP-2-I8F] |  | 
15 | 220 nM | 4.63 nM | EIRQTHNIFFFFFKRR [S. mitis-CSP-2-N11F] |  | 
16 | 127 nM | 4.97 nM | EIRQTHNIFFFLFKRR [S. mitis-CSP-2-N11FF12L] |  | 
17 | 635 nM | 663 nM | EIRQTHNIFFNFFKRR [S. mitis-CSP-2] |  | 
18 | 75.6 nM | 137 nM | EMRLTHFIFFNFFKRR [S. mitis-CSP-2-I2MQ4LN7F] |  | 
19 | < 100 nM and 30 nM | < 100 nM and 42 nM | EMRLTHNFFFNFFKRR [S. mitis-CSP-2-I2MQ4LI8F] |  | 
20 | 188 nM | 14.8 nM | EMRLTHNIFFFFFKRR [S. mitis-CSP-2-I2MQ4LN11F] |  | 
21 | 141 nM | 49.9 nM | EMRLTHNIFFNFFKRR [S. mitis-CSP-2-I2MQ4L] |  | 
22 | 139 nM | 17.1 nM | EMRLTHNIFFNLFKRR [S. mitis-CSP-2-I2MQ4LF12L] |  | 
23 | < 100 nM and 13.5 nM | < 100 nM and 63.6 nM | EMRQTHFFFFNFFKRR [S. mitis-CSP-2-I2MN7FI8F] |  | 
24 | 112 nM | 72.8 nM | EMRQTHFIFFNLFKRR [S. mitis-CSP-2-I2MN7FF12L] |  | 
25 | < 100 nM and 2.67 nM | < 100 nM and 61.6 nM | EMRQTHIFFFNFFKRR [S. mitis-CSP-2-I2MN7II8F] |  | 
26 | < 100 nM and 26.2 nM | < 100 nM and 6.95 nM | EMRQTHNFFFFFFKRR [S. mitis-CSP-2-I2MI8FN11F] |  | 
27 | 83.2 nM | 151 nM | EMRQTHNFFFNFFKRR [S. mitis-CSP-2-I2MI8F] |  | 
28 | 136 nM | 87.7 nM | EMRQTHNIFFNFFKRR [S. mitis-CSP-2-I2M] |  | 
29 | 146 nM | 25.8 nM | EMRQTHNIFFNLFKRR [S. mitis-CSP-2-I2MF12L] |  | 

Row | Sequence | EC50 [3] | EC50 [4] | IC50 [1] | IC50 [2]
30 | EIRLTHFFFFNFFKRR [S. mitis-CSP-2-Q4LN7FI8F] | 87.2 nM | 427 nM |  | 
31 | EIRLTHFIFFNFFKRR [S. mitis-CSP-2-Q4LN7F] | 322 nM | 371 nM |  | 
32 | EIRLTHFIFFNLFKRR [S. mitis-CSP-2-Q4LN7FF12L] |  | 426 nM |  | 
33 | EIRLTHIFFFNFFKRR [S. mitis-CSP-2-Q4LN7II8F] |  | 242 nM |  | 
34 | EIRLTHIIFFNFFKRR [S. mitis-CSP-2-Q4LN7I] | 315 nM | 348 nM |  | 
35 | EIRLTHNFFFNFFKRR [S. mitis-CSP-2-Q4LI8F] | 370 nM | 280 nM |  | 
36 | EIRLTHNIFFFFFKRR [S. mitis-CSP-2-Q4LN11F] | 434 nM | 9.38 nM |  | 
37 | EIRQTHFFFFNFFKRR [S. mitis-CSP-2-N7FI8F] | 24.6 nM |  |  | 
38 | EIRQTHFIFFNFFKRR [S. mitis-CSP-2-N7F] | 471 nM | 140 nM |  | 
39 | EIRQTHFIFFNLFKRR [S. mitis-CSP-2-N7FF12L] | 533 nM | 156 nM |  | 
40 | EIRQTHIFFFNLFKRR [S. mitis-CSP-2-N7II8FF12L] |  | 891 nM |  | 
41 | EIRQTHIIFFNLFKRR [S. mitis-CSP-2-N7IF12L] | 321 nM | 613 nM |  | 
42 | EIRQTHNFFFFFFKRR [S. mitis-CSP-2-I8FN11F] | 284 nM | 12.2 nM |  | 
43 | EIRQTHNFFFNLFKRR [S. mitis-CSP-2-I8FF12L] | 202 nM | 160 nM |  | 
44 | EIRQTHNIFFNLFKRR [S. mitis-CSP-2-F12L] | 813 nM | 54.3 nM |  | 
45 | EMRLTHIIFFNFFKRR [S. mitis-CSP-2-I2MQ4LN7I] | 187 nM | 155 nM |  | 
46 | EMRQTHFIFFNFFKRR [S. mitis-CSP-2-I2MN7F] | 123 nM | 131 nM |  | 
47 | EMRQTHIIFFFFFKRR [S. mitis-CSP-2-I2MN7IN11F] |  | 568 nM |  | 
48 | EMRQTHIIFFNFFKRR [S. mitis-CSP-2-I2MN7I] | 54.8 nM | 448 nM |  | 
49 | EMRQTHNIFFFFFKRR [S. mitis-CSP-2-I2MN11F] | 753 nM | 17.7 nM |  | 
